# M1 antagonist: antagonists of rat M1 muscarinic receptor. P08482. CHO-M1 cells, Fluo-4 calcium, ACh EC80 antagonist mode; active compounds read low. B-score at 10 µM. 64,000 tested, 3.4% active;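 active = calcium fluorescence response, raw or row-and-column corrected B-score, differing from the plate sample mean either way at a set confidence level, mostly lower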
# HEK293 NFkB inh: inhibitors of the PMA/ionomycin-induced NF-kB reporter in HEK293 cells. HEK-293 NF-kB luciferase reporter, luminescence. inhibition, % at 3 µM. 62,000 tested, 0.21% active;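 active = inhibition above the mean of all tested compounds plus 3 SD, cut at about 40% in these data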;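 note: 0% = stimulated DMSO wells and 100% = 10 µM reference inhibitor 5653914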
#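 Reagent: PMA plus ionomycin mix as NF-kB-activating stimulus. Assay system: NF-kB luciferase reporter HEK-293 cells. Technique: luminescence from luciferase substrate reagent. Incubation: 1 h compound pre-incubation, 16 h PMA/ionomycin at 37 °C. Benchmarks: DMSO only as uninhibited control, 10 µM reference inhibitor as full inhibition. Repeats: tested once.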
# D1 mod: D1 dopamine receptor (human) allosteric modulation | HEK293 D1, CRE-luciferase, dopamine EC30 potentiation; actives deviate in either direction | B-score at 10 µM | 58,000 tested, 5.9% active | AID 641;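 active = luminescence count or its row- and column-corrected plate score outside the 99.7% band of the plate's sample wells, on either side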
# Target sequence (P21728 whole entry, looked up): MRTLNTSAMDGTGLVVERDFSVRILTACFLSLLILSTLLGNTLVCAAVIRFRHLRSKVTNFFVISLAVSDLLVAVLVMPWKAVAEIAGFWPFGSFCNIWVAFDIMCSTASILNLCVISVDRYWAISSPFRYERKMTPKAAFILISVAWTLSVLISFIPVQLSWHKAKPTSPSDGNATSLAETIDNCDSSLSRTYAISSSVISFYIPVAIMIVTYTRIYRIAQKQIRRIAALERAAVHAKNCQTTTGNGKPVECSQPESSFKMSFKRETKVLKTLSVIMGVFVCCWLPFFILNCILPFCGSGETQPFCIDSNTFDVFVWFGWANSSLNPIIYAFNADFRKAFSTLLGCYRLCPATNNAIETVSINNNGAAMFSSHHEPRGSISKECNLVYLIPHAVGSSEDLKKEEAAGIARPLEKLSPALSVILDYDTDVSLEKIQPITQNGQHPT
# Jurkat viability: cytotoxic compounds reducing Jurkat cell viability; Jurkat E6.1 viability, ATP luminescence, 48 h; inhibition, % at 4 µM; 56,000 tested, 1.2% active;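 active = inhibition above the mean inhibition of all tested compounds plus 3 SD, cut at about 28% in these data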
# M1 agonist: M1 muscarinic receptor agonism; CHO-M1 cells, Fluo-4 calcium fluorescence, agonist mode; active compounds read high; B-score at 10 µM; 64,000 tested, 3% active;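 active = fluorescence rise, raw or as B-score row- and column-corrected plate score, outside the 99.7% band of its plate's samples, either direction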
# Htt clearance: mutant huntingtin protein clearance | HeLa Exon1htt(103Q)mCFP, aggregate imaging; zero = plate's median compound well | inhibition, % at 1.5 µM | 47,000 tested, 0.42% active | AID 853;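 active = inhibition of aggregate fluorescence above about 70%, also judged a hit by eye on the cell image, limit read from the data, passing the limit was not always enough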;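 note: cells exposed to compound for three days before fixation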
# * hit, by the source's call; x = no result given. Compounds with a hit are over-represented: about 9.5% of the library has one in this group of screens.
SMILES,M1 antagonist,HEK293 NFkB inh,D1 mod,Jurkat viability,M1 agonist,Htt clearance
CCn1c(SCC(=O)N2CCCc3ccccc32)nc2c(c1=O)SC(C)C2 (centres undefined),3.3*,4,x,9,0.44,x
CC1(C)CC(=O)c2c(nc3ccccc3c2N)C1,-0.23,26,0.065,3,-0.23,-18
Fc1ccc(-c2nnc(NC3=NCCCCC3)o2)cc1,-0.0053,26,-6.6*,14,0.03,x
Fc1ccc2[nH]c3c(N4CCN(c5ccccc5)CC4)ncnc3c2c1,0.18,x,x,x,0.49,x
Cn1c(=O)c2c(nc(CN3CCCCC3)n2CCCc2ccccc2)n(C)c1=O,-0.13,10,-0.73,x,0.69,13
CCOc1ccccc1C(=O)NC(C)c1ccc2c(c1)OCO2 (centres undefined),-1.1,3,0.91,6,1.8,48
CN(C)c1ccnc(SCc2ccccc2Cl)c1C#N,-0.1,19,0.62,5,-0.61,x
COc1cccc(/C=N/n2c(C)c3c(C)nnc(C)c3c2C)c1O,-0.24,18,-1.2,-3,0.17,x
O=C(CN1CCN(c2ccc(F)cc2)CC1)c1ccc2c(c1)OCO2,-0.71,4,-0.097,2,-0.18,x
CCCCSc1nc(N)c(NC(=O)c2ccco2)c(=O)[nH]1,0.29,2,0.18,-2,-0.33,2
CCCn1c(SCC(N)=O)nnc1-c1ccco1,0.0098,9,-3.2*,x,0.024,x
CCC(C)Nc1nc2c(c(=O)n(C)c(=O)n2C)n1Cc1cccc(C)c1 (centres undefined),13*,5,-0.096,3,0.61,-1
C/C(NCc1cccnc1)=C(\C#N)C(=O)NCc1ccccc1,2.2*,-1,0.75,1,0.64,x
O=C(CN1CCOCC1)N1CCN(S(=O)(=O)c2ccccc2)C1c1ccccc1 (centres undefined),0.39,9,x,-5,0.41,x
Nc1nc(N2CCCCC2)nc(N(c2ccccc2)c2ccccc2)n1,-0.22,-12,-0.38,-2,-0.16,-172
COc1cc(OC)cc(C(=O)NCc2cccnc2)c1,0.11,4,0.21,2,-0.58,75*
CS(=O)c1nc(-c2ccc(Br)cc2)cc(-c2ccccc2)c1C#N (centres undefined),0.13,25,1.6,100*,0.15,x
N#Cc1sc2nc3c(c(-c4cccnc4)c2c1N)CCC3,-0.017,11,5.2*,2,0.59,x
CSc1nc(C)cc(-n2ccc(=O)[nH]c2=O)n1,1*,24,0.35,1,-0.24,x
COc1cccc(-c2nc(NCCN3CCOCC3)c3ccccc3n2)c1O,-1.9,x,x,x,7.4,x
CCN(CC)S(=O)(=O)c1ccc(C(=O)NCCCN=C2NS(=O)(=O)c3ccccc32)cc1,x,x,x,x,x,37
C=COC(=O)CSc1nc(-c2cccs2)ccc1C#N,2.9*,x,0.043,x,0.33,x
CC(C)Sc1nc(-c2cccs2)nc2c1c(=O)n(C)c(=O)n2C,-0.33,-8,0.09,3,-0.39,x
C=C(C)C1CCC(C)=C1CC(C)(C)/C=N\n1cnnc1 (centres undefined),0.29,28,x,23,0.92,x
CCc1ccccc1NS(=O)(=O)c1ccc2[nH]cc(C(=O)NCC3CCCO3)c(=O)c2c1 (centres undefined),-0.28,-2,-1.8,-6,-0.49,94*
SMILES,M1 antagonist,HEK293 NFkB inh,D1 mod,Jurkat viability,M1 agonist,Htt clearance
c1csc(Cn2c(-c3cccs3)nc3ccccc32)c1,0.098,4,3,7,0.012,x
CCOC(=O)C1CCCN(C(=O)C2c3ccccc3Oc3ccccc32)C1 (centres undefined),0.68*,-2,1.2,5,-0.37,10
CS(=O)(=O)N(CC(=O)NCC1CCCO1)c1ccc(F)c(Cl)c1 (centres undefined),-0.48,7,-0.77,0,-0.25,10
O=C(c1ccc2nc(-c3ccco3)c(-c3ccco3)nc2c1)N1CCN(c2ccccc2)CC1,-1.2,5,x,2,5.7*,x
COc1ccc(N(CC(=O)N2CCCCC2)S(=O)(=O)c2ccccc2)c(OC)c1,-0.12,9,-0.42,-3,-0.75,x
CCOC(=O)c1cc2c(N)c(C(=O)c3cc(C#N)c(SC)nc3C)sc2nc1C,1.2,5,0.17,2,-0.91,x
CCC1Oc2ccccc2N(CC(=O)NCCCN2CCN(Cc3ccccc3)CC2)C1=O (centres undefined),-1.1,21,-0.44,-4,0.019,x
CC1CN(S(=O)(=O)c2cccc(C(=O)OCc3cc(=O)oc4cc(O)ccc34)c2)CC(C)O1 (centres undefined),-0.57,13,-4.3*,18,0.63,-44
CNC(=O)c1ccccc1NC(=O)c1cccc(S(=O)(=O)N2CCC(C)CC2)c1,0.0059,-6,-3.7*,3,1.5,x
CC1=C(C(=O)OCc2ccc3c(c2)OCO3)C(c2ccccc2)NC(=O)N1 (centres undefined),-0.27,37,-0.76,38*,-0.64,74*
CCOc1ccc(OCc2cccc(C(=O)N3CCCC3)c2)cc1,0.33,-3,-3.9*,-1,1.3,15

# Assay outcomes deposited in PubChem by several laboratories.
